Here are results for 14 compounds from PubChem BioAssay.

A short description of test [1]: Her2 expression decrease, cell viability multiplex – SKBR3 breast tumor cells, AlphaScreen, ATP viability, primary screen (AID 461;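 active = Her2 level under about 52% in both replicate screens, with viability over 70% of control, limit read from the data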;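 for Her2 level: lower value means less Her2 protein in the cells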;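 for viability: percent of carrier control wells set as 100% viability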). As to conditions: SKBR3 Her2 protein level, 18-24 h, measured here: SKBR3 viability, ATP luminescence, at 10 µM.
In test [2] the target is Receptor tyrosine-protein kinase erbB-2 (Homo sapiens) (UniProt P04626). The test is described as above. As to conditions: 18-24 h, at 10 µM, stronger effect = lower value.
Receptor tyrosine-protein kinase erbB-2 (Homo sapiens), sequence (P04626 whole entry, looked up): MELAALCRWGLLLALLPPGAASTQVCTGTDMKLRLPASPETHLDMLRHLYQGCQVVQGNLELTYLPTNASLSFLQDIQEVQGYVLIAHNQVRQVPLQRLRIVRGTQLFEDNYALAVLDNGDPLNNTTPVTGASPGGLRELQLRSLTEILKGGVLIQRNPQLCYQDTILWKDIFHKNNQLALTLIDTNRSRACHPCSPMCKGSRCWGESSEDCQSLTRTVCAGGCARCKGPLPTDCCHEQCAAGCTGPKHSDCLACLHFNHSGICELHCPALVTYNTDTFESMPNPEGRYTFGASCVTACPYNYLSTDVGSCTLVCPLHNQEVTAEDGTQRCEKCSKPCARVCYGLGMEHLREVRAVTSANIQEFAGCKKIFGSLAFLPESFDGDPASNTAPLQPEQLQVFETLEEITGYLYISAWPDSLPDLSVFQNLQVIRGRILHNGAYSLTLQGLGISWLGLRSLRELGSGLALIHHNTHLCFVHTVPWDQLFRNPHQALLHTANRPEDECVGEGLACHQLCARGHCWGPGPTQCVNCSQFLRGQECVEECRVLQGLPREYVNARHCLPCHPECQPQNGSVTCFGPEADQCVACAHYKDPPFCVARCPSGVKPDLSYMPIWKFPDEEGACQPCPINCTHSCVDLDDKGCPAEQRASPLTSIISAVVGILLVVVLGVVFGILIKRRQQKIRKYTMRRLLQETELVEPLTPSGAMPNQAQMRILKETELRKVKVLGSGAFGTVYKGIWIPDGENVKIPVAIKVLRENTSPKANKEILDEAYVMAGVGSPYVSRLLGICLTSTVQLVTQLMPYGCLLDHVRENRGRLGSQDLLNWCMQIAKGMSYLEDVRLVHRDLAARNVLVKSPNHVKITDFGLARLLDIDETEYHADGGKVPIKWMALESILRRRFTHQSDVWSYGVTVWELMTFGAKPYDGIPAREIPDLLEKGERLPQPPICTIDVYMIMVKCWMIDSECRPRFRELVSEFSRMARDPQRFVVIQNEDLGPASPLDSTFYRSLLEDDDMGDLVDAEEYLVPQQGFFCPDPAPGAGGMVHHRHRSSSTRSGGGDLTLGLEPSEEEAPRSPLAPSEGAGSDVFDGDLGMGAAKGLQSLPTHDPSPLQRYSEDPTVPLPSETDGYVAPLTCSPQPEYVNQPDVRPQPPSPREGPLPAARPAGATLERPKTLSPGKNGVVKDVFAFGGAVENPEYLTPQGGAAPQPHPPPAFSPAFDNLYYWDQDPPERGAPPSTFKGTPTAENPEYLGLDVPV
Test [3] is described as follows: reduced viability of SK-BR-3 breast cancer cells – cell-based, 24 h, human, pilot screen (AID 572;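 active = viability at or below 10% of carrier control in both of two separate runs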;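 note: compound exposure lasted between 18 and 24 h rather than exactly 24 h; 100% = carrier-treated control wells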). The following applies: SK-BR-3 viability, CellTiter-Glo luminescence, at 10 µM, stronger effect = lower value.
Test [4] can be described thus: HUVEC growth inhibition – cell-based, human, primary screen (AID 575;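 active = viability at or below 30% in both replicate assays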;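 note: 100% = median of untreated cell wells with 0.1% DMSO on each plate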). As to conditions: HUVEC proliferation, CellTiter-Glo luminescence, 72 h; at 10 µM; stronger effect = lower value. In a few lines: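 System – primary HUVEC, no more than 12 passages · Medium – Low-serum (2% FBS) EBM, supplemented · Times – 72 h exposure, 37 °C, 5% CO2, 30 min RT equilibration · Measured by – luminescent ATP assay · Read-out – % viability relative to median vehicle-well signal on each plate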
On the technique in general: ATP-based viability assays read luminescence as a measure of living cells.

Test [5] can be described thus: H69AR cell proliferation blockers – human, duplicate replicates, primary screen (AID 580;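 active = viability at or under a set limit in both replicates, limit being median viability minus 3 SD, cut at about 48% in these data, passing the limit was not always enough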;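 note: 100% = mean luminescence of untreated wells and 0% = no signal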). As to conditions: H69AR lung tumor cells viability, ATP luminescence, 72 h; at 10 µM; stronger effect = lower value.
The nature of test [6]: MRP1 drug-resistance reversers in H69AR cells – cell-based, doxorubicin co-treatment, pilot screen (AID 601;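 active = viability loss from added drug above about 55%, and viability with drug at most 40%, in both replicates, limit read from the data, passing the limit was not always enough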). The following applies: CellTiter-Glo, 72 h, at 10 µM; for differential viability (reversal): stronger effect = higher value.
Test [7] in a line: yeast transport mutant growth inhibition pilot in 384-well plates, post-Golgi transport modulator project (AID 636; in the data active = inhibition above about 31%). As to conditions: absorbance 615 nm, about 18 h, stronger effect = higher value.
A short description of test [8]: growth suppression of yeast trafficking mutant, preliminary HTS, modulators of trafficking downstream of Golgi apparatus project, 1536-format plate, OD 615 nm (AID 637). The following applies: yeast transport mutant growth, absorbance 615 nm, 18 h; stronger effect = higher value.
Setting [9] is: H69AR cells + 2 uM doxorubicin, measured here: viability with 2 uM doxorubicin, stronger effect = lower value.
Setting [10] is: H69AR cells, compound alone cytotoxicity.

The source made the active and inactive calls. Cut-off read from the data, not from the text of the source, unless noted: active = inhibition above about 30%; inactive = the rest.

A word on the viability: it is a read-out of living cells in per cent, often relative to untreated cells. Usually inhibition stands for the change of the read-out against control, counted positive when it falls. As for `c1cncc(-c2nnc(SCCSc3nnc(-c4cccnc4)o3)o2)c1`, the viability in test [1] is 99.5%; in test [3], 99.5% (inactive); in test [4], 98.7% (inactive); in test [5] it was 91.9% (inactive); in test [6] (setting [9]), 91.8%; in test [6] (setting [10]) it was 91.9%. Besides, in test [2], the Her2 level was 93% (inactive). Further, the differential viability (reversal) in test [6] (H69AR cells + 2 uM doxorubicin) was 0.085% (inactive). In addition, the inhibition in test [7] was -5.68% (inactive); in test [8], -2.17% (inactive).
Turning to `COc1cccc(NC(=O)N2CCCC2C(=O)NC(C)C)c1` (stereo not given), the viability is 112% in test [1]; 112% (inactive) in test [3]; 82.6% (inactive) in test [4]; 99.1% (inactive) in test [5]; 87.8% in test [6] (setting [9]); 99.1% in test [6] (setting [10]). For the same compound, the Her2 level in test [2] was 78% (inactive). In addition, the differential viability (reversal) in test [6] (H69AR cells + 2 uM doxorubicin) was 11.2% (inactive). The inhibition in test [7] was -5.07% (inactive); in test [8], 9.51% (inactive).
Turning to `O=C(NCC(=O)N(c1cnc2ccccc2c1)C(C(=O)NC1CCCC1)c1ccncc1)c1ccco1` (stereo not given), the viability is 86% in test [1]; 86% (inactive) in test [3]; 94.5% (inactive) in test [4]; 90.1% (inactive) in test [5]; 93.7% in test [6] (setting [9]); 90.1% in test [6] (setting [10]). Besides, the Her2 level in test [2] is 94% (inactive). In addition, the differential viability (reversal) in test [6] (H69AR cells + 2 uM doxorubicin) was -3.65% (inactive). The values for the inhibition in test [7] and in test [8] were 3.64% (inactive) and 13.4% (inactive), respectively.
For the compound `O=C(C1CCCN(S(=O)(=O)c2cnc[nH]2)C1)N1CCN(c2ccc(Cl)cc2)CC1` (stereo not given), the viability in test [1] was 85.5%; in test [3], 85.5% (inactive); in test [4], 110% (inactive); in test [5] it was 111% (inactive); in test [6] (setting [9]), 96%; in test [6] (setting [10]), 111%. Also, in test [2], the Her2 level was 93% (inactive). The differential viability (reversal) in test [6] (H69AR cells + 2 uM doxorubicin) is 14.8% (inactive). Besides, the inhibition in test [7] was -0.13% (inactive); in test [8], -4.92% (inactive).
For `Cc1ccc(Cn2c(SCCN3CCCCC3)nc3c2c(=O)[nH]c(=O)n3C)cc1`, the viability in test [1] is 94.5%; in test [3], 94.5% (inactive); in test [4] it was 84.1% (inactive); in test [5], 81.7% (inactive); in test [6] (setting [9]) it was 84.8%; in test [6] (setting [10]), 81.7%. For the same compound, the Her2 level in test [2] was 104% (inactive). In test [6] (H69AR cells + 2 uM doxorubicin), the differential viability (reversal) is -3.14% (inactive). The figures for the inhibition in test [7] and in test [8] were -7.6% (inactive) and -6.83% (inactive), respectively.
Regarding `COc1ccc(NC(=O)CS(=O)CC(=O)Nc2cc(Cl)ccc2OC)cc1` (stereo not given), the viability in test [1] is 91.5%; in test [3], 91.5% (inactive); in test [4], 80.8% (inactive); in test [5], 90.9% (inactive); in test [6] (setting [9]) it was 92.1%; in test [6] (setting [10]) it was 90.9%. Further, the Her2 level in test [2] was 106% (inactive). Besides, the differential viability (reversal) in test [6] (H69AR cells + 2 uM doxorubicin) was -1.21% (inactive). For the same compound, the values for the inhibition in test [7] and in test [8] were -4.36% (inactive) and -3.67% (inactive), respectively.
In the case of `CC1=C(C(=O)NC2CCC(C)CC2)C2(CCC(C)CC2)OC1=O` (stereo not given), the viability is 112% in test [1]; 112% (inactive) in test [3]; 96.2% (inactive) in test [4]; 90.4% (inactive) in test [5]; 94.1% in test [6] (setting [9]); 90.4% in test [6] (setting [10]). For the same compound, in test [2], the Her2 level is 84% (inactive). Besides, in test [6] (H69AR cells + 2 uM doxorubicin), the differential viability (reversal) was -3.75% (inactive). Also, the inhibition in test [7] is -2.27% (inactive); in test [8], -5.25% (inactive).
Regarding `COc1ccc(-c2nnc(SCC(=O)NC(=O)NCc3ccco3)o2)cc1`, the viability in test [1] is 102%; in test [3] it was 102% (inactive); in test [4], 85.9% (inactive); in test [5], 86.8% (inactive); in test [6] (setting [9]), 88.1%; in test [6] (setting [10]) it was 86.8%. For the same compound, in test [2], the Her2 level was 85.5% (inactive). Also, the differential viability (reversal) in test [6] (H69AR cells + 2 uM doxorubicin) was -1.33% (inactive). Moreover, the results for the inhibition in test [7] and in test [8] were -0.65% (inactive) and -2.46% (inactive), respectively.
Take `O=C(CN(Cc1ccco1)C(=O)CNS(=O)(=O)c1ccc(F)cc1)NCCc1ccccc1`: the viability in test [1] was 78%; in test [3], 78% (inactive); in test [4], 85.8% (inactive); in test [5] it was 91.9% (inactive); in test [6] (setting [9]), 91%; in test [6] (setting [10]), 91.9%. For the same compound, the Her2 level in test [2] was 91.5% (inactive). Further, the differential viability (reversal) in test [6] (H69AR cells + 2 uM doxorubicin) is 0.9% (inactive). Moreover, the values for the inhibition in test [7] and in test [8] were -6.35% (inactive) and -2.79% (inactive), respectively.
As for `Cc1ccc2cc3cc(C(=O)N4CC(C)CC(C)C4)oc3nc2c1` (stereo not given), the viability in test [1] was 108%; in test [3], 108% (inactive); in test [4], 69.3% (inactive); in test [5], 89.2% (inactive); in test [6] (setting [9]), 85.5%; in test [6] (setting [10]) it was 89.2%. Moreover, the Her2 level in test [2] is 78.5% (inactive). In test [6] (H69AR cells + 2 uM doxorubicin), the differential viability (reversal) was 3.71% (inactive). Further, the results for the inhibition in test [7] and in test [8] were -2.47% (inactive) and -6.35% (inactive), respectively.
`O=C(C1CCN(S(=O)(=O)c2cccnc2)CC1)N1CCN(c2ccc(Cl)cc2)CC1`: the viability was 84% in test [1]; 84% (inactive) in test [3]; 70.2% (inactive) in test [4]; 89.7% (inactive) in test [5]; 70.9% in test [6] (setting [9]); 89.7% in test [6] (setting [10]). Besides, the Her2 level in test [2] is 81% (inactive). Besides, in test [6] (H69AR cells + 2 uM doxorubicin), the differential viability (reversal) was 18.8% (inactive). Moreover, the inhibition in test [7] was -2.11% (inactive); in test [8] it was -4.44% (inactive).
As to `CN(C=O)CP(=O)(O)CCN1CCCC1=O`, the viability in test [1] is 126%; in test [3], 126% (inactive); in test [4], 104% (inactive); in test [5], 99.4% (inactive); in test [6] (setting [9]), 92.2%; in test [6] (setting [10]), 99.4%. Also, the Her2 level in test [2] was 121% (inactive). Besides, the differential viability (reversal) in test [6] (H69AR cells + 2 uM doxorubicin) was 7.19% (inactive). Also, the results for the inhibition in test [7] and in test [8] were -4.47% (inactive) and 0.66% (inactive), respectively.
On to `CC(=O)Nc1ccc(OC(=O)c2cccnc2)cc1`, for which the viability in test [1] is 111%; in test [3], 111% (inactive); in test [4] it was 116% (inactive); in test [5] it was 99.9% (inactive); in test [6] (setting [9]), 84.9%; in test [6] (setting [10]), 99.9%. For the same compound, the Her2 level in test [2] is 116% (inactive). Further, the differential viability (reversal) in test [6] (H69AR cells + 2 uM doxorubicin) was 15.1% (inactive). Moreover, the values for the inhibition in test [7] and in test [8] were -7.57% (inactive) and -3.17% (inactive), respectively.
As to `CCOC(=O)c1ccc(N2C(=O)CC(N(C)CCc3ccc(OC)c(OC)c3)C2=O)cc1` (stereo not given), the viability in test [1] was 102%; in test [3], 102% (inactive); in test [4] it was 101% (inactive); in test [5] it was 96.8% (inactive); in test [6] (setting [9]), 84.7%; in test [6] (setting [10]), 96.8%. Besides, in test [2], the Her2 level was 123% (inactive). Moreover, the differential viability (reversal) in test [6] (H69AR cells + 2 uM doxorubicin) is 12.1% (inactive). In addition, the inhibition in test [7] was -2.73% (inactive); in test [8], -8.83% (inactive).
